Active and inactive are the calls of the source. No cut-off for these calls is given here.
How the values were obtained:
[1] = biological target: T1, Bromodomain-containing protein 1 (Homo sapiens) (UniProt O95696); experiment: Binding affinity to human recombinant His6-tagged BRD1 (E556 to A688 residues) expressed in Escherichia coli BL21 (DE3) cells assessed as change in melting temperature at 200 uM incubated for 30 mins by SYPRO orange dye based thermal shift assay
T1 sequence (whole entry): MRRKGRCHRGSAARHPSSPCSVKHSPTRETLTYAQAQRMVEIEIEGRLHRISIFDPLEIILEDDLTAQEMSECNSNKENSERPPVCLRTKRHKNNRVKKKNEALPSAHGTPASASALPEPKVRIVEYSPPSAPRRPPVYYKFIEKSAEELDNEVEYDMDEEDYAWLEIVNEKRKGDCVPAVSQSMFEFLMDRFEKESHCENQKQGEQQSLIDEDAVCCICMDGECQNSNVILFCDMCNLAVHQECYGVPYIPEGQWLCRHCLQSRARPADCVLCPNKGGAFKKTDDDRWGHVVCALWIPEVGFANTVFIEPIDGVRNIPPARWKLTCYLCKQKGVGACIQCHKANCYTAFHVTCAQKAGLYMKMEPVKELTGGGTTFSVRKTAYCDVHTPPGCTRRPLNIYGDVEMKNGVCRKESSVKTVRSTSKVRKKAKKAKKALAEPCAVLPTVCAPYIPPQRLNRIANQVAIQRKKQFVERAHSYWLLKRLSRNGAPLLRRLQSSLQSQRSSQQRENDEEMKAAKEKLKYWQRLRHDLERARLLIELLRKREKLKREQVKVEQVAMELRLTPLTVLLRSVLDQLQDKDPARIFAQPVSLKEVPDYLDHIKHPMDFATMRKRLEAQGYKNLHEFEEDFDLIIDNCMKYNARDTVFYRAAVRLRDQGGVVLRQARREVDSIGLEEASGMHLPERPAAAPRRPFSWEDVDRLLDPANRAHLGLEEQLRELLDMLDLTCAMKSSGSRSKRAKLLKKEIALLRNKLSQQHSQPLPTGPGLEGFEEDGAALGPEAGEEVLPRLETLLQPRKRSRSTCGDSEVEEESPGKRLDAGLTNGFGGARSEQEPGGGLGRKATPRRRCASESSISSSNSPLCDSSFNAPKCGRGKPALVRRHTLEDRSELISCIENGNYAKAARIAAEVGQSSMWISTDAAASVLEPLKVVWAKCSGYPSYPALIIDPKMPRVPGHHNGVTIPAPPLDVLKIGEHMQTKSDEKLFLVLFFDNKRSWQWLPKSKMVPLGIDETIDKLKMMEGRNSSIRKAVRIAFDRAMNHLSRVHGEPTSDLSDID
Outline: (§1)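 Thermal shift assay measuring change in melting temperature of each isolated bromodomain module in the presence of compound versus without.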

[2] = biological target: T2, Bromodomain-containing protein 9 (Homo sapiens) (UniProt Q9H8M2); experiment: Binding affinity to human recombinant His6-tagged BRD9 (L14 to Q134 residues) expressed in Escherichia coli BL21 (DE3) cells assessed as change in melting temperature at 200 uM incubated for 30 mins by SYPRO orange dye based thermal shift assay; outline: as §1
T2 sequence (whole entry): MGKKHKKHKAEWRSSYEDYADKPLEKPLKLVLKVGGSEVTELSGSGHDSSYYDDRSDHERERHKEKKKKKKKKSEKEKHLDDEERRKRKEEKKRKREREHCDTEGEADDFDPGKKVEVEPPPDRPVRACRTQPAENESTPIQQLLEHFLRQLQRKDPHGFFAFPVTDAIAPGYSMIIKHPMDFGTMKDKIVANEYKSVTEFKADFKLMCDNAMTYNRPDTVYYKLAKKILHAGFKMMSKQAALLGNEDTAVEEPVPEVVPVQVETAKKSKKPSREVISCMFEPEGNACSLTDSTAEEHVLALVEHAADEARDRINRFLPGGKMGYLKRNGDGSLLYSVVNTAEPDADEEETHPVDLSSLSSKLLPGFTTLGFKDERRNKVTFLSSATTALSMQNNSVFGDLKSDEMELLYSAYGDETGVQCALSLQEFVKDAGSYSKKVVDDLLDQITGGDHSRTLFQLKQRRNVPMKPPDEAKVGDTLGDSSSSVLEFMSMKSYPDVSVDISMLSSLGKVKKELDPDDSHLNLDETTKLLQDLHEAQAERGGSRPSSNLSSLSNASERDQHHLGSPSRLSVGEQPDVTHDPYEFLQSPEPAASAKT

[3] = test system: LNCaP; experiment: Antiproliferative activity against AR-positive human LNCAP cells assessed as reduction in cell viability incubated for 96 hrs by cell-titer glo assay; format: functional, cell-based
Outline: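 Prostate cancer cells treated across a concentration range; viability read by CellTiter-Glo luminescence; experiments in triplicate; IC50 derived from the dose–response curves.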

[4] = test system: VCaP; experiment: Inhibition of BET bromodomain in human VCaP cells assessed as suppression of full-length androgen receptor mRNA expression at 5 uM incubated for 48 hrs by SYBR green dye based qRT-PCR analysis; format: cell-based
Outline: (§2)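 LNCaP or VCaP cells exposed to vehicle (DMSO) or compound at 5 µM for 48 h; mRNA levels measured by qRT-PCR; mean ± s.e.m., n = 3; two-tailed Student's t-test.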

[5] = test system: CWR22R; experiment: Inhibition of colony formation in human 22Rv1 cells at 0.5 uM incubated for 14 days by crystal violet staining based assay; format: functional, cell-based; conditions: time 14.0 day
Outline: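 22Rv1 cells cultured with vehicle (DMSO) or compound at 0.5, 1.0 or 2.0 µM for 14 days, then stained and colonies assessed.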

[6] = test system: MCF7; experiment: Antiproliferative activity against human MCF-7 cells assessed as reduction in cell viability incubated for 96 hrs by cell-titer glo assay; format: functional, cell-based; conditions: MCF7, 96 h
[7] = test system: LNCaP; experiment: Inhibition of BET bromodomain in human LNCaP cells assessed as suppression of KLK2 mRNA expression at 5 uM incubated for 48 hrs by SYBR green dye based qRT-PCR analysis; format: cell-based; outline: as §2
[8] = test system: VCaP; experiment: Inhibition of BET bromodomain in human VCaP cells assessed as suppression of TMPRSS2 mRNA expression at 5 uM incubated for 48 hrs by SYBR green dye based qRT-PCR analysis; format: cell-based; outline: as §2
[9] = test system: NCI-H1975; experiment: Antiproliferative activity against human NCI-H1975 cells assessed as reduction in cell viability incubated for 72 hrs by cell-titer glo assay; format: functional, cell-based; conditions: NCI-H1975, 72 h
[10] = test system: VCaP; experiment: Inhibition of BET bromodomain in human VCaP cells assessed as suppression of ERG mRNA expression at 5 uM incubated for 48 hrs by SYBR green dye based qRT-PCR analysis; format: cell-based; outline: as §2
[11] = test system: LNCaP C4-2B; experiment: Inhibition of colony formation in human LNCaP C4-2B cells at 0.5 uM incubated for 14 days by crystal violet staining based assay; format: functional, cell-based; conditions: time 14.0 day
Outline: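 C4-2B cells cultured with vehicle (DMSO) or compound at 0.5, 1.0 or 2.0 μM for 14 days, then colonies stained and counted against vehicle.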

[12] = test system: U2OS; experiment: Antiproliferative activity against human U2OS cells assessed as reduction in cell viability incubated for 72 hrs by cell-titer glo assay; format: functional, cell-based
[13] = test system: HeLa; experiment: Antiproliferative activity against human HeLa cells assessed as reduction in cell viability incubated for 72 hrs by cell-titer glo assay; format: functional, cell-based

Row | ΔTm [1] [°C] | ΔTm [2] [°C] | IC50 [3] [nM] | IC50 [6] [nM] | IC50 [9] [nM] | IC50 [12] [nM] | IC50 [13] [nM] | Structure (SMILES) | inhibition [4] | inhibition [5] | inhibition [7] | inhibition [8] | inhibition [10] | inhibition [11]
1 | 0 | -0.9 | 570 | – | – | – | – | Cc1noc2c(Br)cc(-c3nc4ccc(N5CCOCC5)cc4n3CC3CCCCC3)cc12 | – | – | – | – | – | –
2 | -0.4 | -0.8 | 6160 | – | – | – | – | CNc1cc2onc(C)c2cc1NS(=O)(=O)c1cc(Br)ccc1OC | – | – | – | – | – | –
3 | -0.1 | -0.9 | 1060 | 1000 | 2500 | > 5000 | > 5000 | COc1cc2onc(C)c2cc1NS(=O)(=O)c1cc(Br)ccc1OC | Active | Active | Active | Active | Active | Active
4 | 0.3 | -0.8 | 470 | 1000 | > 5000 | > 5000 | > 5000 | Cc1noc2ccc(-c3nc4ccc(N5CCOC[C@@H]5C)cc4n3CC3CCCCC3)cc12 | Active | Active | Active | Active | Active | Active
